This is an account of results in ChEMBL document CHEMBL1156641, “Linear and cyclic C18 terpenoids from the southern Australian marine brown alga Cystophora moniliformis” (J Nat Prod, 2008).

For assay [1], the system named is Trichophyton mentagrophytes. The experiment in a line: […] activity against Trichophyton mentagrophytes ATCC 28185 assessed as zone of inhibition. The class given is functional. Summed up: (§1)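 Disk diffusion: fungal inoculum of known concentration mixed into potato dextrose or Mueller Hinton agar and poured as a lawn. Samples at 1 mg/mL were applied to 6 mm filter paper disks, solvent evaporated, and disks placed on the seeded agar with solvent and positive controls. After incubation, the zone of inhibition outside the disk was measured as radius in mm.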

Assay [2] deals with Trichophyton mentagrophytes. The experiment in a line: […] activity against Trichophyton mentagrophytes ATCC 28185 assessed as zone of inhibition at 1 mg/mL. The class given is functional, organism-based. Summed up: as §1
A further assay has as its system P388. The experiment in a line: Antitumor activity against mouse P388 cells after 72 hrs by MTT assay. It counts as functional, cell-based. The note with it: P388, 72 h. Summed up:
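P388 murine leukemia cells were incubated 72 h with a 2-fold dilution series of sample, tested from 1 mg/mL. Growth was read by MTT reduction to formazan (absorbance) relative to untreated control cells. The concentration giving 50% growth reduction is reported as IC50.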
In general terms: Tetrazolium assays rely on reduction of a dye to a coloured formazan, in cell work by metabolically active cells.

Calls of active or inactive are those of the source. The calls are words filed in the database; no cut-off is given here. Where only a bound is given, the exact number is not on record here.

As usually defined, the IC50 is the point on the concentration scale where inhibition reaches its midpoint. Higher therefore signals weaker potency in that assay. `CC(=O)CC/C=C(\C)CC/C=C(\C)CC[C@@H](O)C(C)(C)O`: the “inhibition zone (IZ)” value in assay [1] turned out to be 1 mm. Further, in assay [2], the outcome was inactive. The IC50 in the assay on P388 is > 40 µM.

For the compound `CC(=O)CC/C=C(\C)CCC1=C(C)CC[C@H](O)C1(C)C`, the “inhibition zone (IZ)” value in assay [1] is given as 1 mm. Moreover, the outcome in assay [2] was inactive. Further, the IC50 in the assay with P388 is > 40 µM.

As to `C=C(C)[C@H](O)CC/C(C)=C/CC/C(C)=C/CCC(C)=O`, in assay [1], the “inhibition zone (IZ)” value is on record as 1 mm. Further, in assay [2], the outcome was inactive. For the same compound, the half-inhibitory concentration (IC50) in the assay with P388 was > 40 µM.

Consider `CC(=O)CC/C=C(\C)CC/C=C(\C)CC/C=C(/C)CO`, for which the “inhibition zone (IZ)” value in assay [1] is reported as 1 mm. The outcome in assay [2] was inactive. Moreover, the IC50 with P388 is > 40 µM.

On to `CC(=O)CC/C=C(\C)CC[C@H]1C(C)(C)[C@@H](O)CC[C@@]1(C)O` [MONILIFORMINOL B], for which the “inhibition zone (IZ)” value in assay [1] is given as 1 mm. Moreover, the outcome in assay [2] was inactive. For the same compound, the IC50 in the assay on P388 was > 40 µM.

On to `COC(C)(C)[C@H](O)CC/C(C)=C/CC/C(C)=C/CCC(C)=O`, for which the “inhibition zone (IZ)” value in assay [1] stood at 1 mm. The result in assay [2] was inactive. Besides, the IC50 in the assay on P388 was > 40 µM.

Consider `CC(=O)CC/C=C(\C)CC[C@H]1C(C)(C)[C@@H](O)CC[C@]1(C)O` [MONILIFORMINOL A], for which the “inhibition zone (IZ)” value in assay [1] is listed as 1 mm. Moreover, the result in assay [2] was inactive. In addition, in the assay on P388, the 50% inhibitory concentration (IC50) is > 40 µM.
